# Test results published in ChEMBL document CHEMBL1146029, “The synthesis and in vitro testing of structurally novel antibiotics derived from acylnitroso Diels-Alder adducts” (2006).
# Activity calls are given as the source filed them. No cut-off for these calls is given here.
# Columns and labels:
# [1] = system: Mycobacterium; test: Antibacterial activity against wild type Mycobacterium vaccae IMET10670 by agar diffusion assay; type: functional, Mycolicibacterium vaccae
# How it was run: (§1)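 Test bacteria at 10^6 CFU/ml were suspended in melted nutrient agar and poured into Petri dishes. 9 mm wells were cut and each filled with 50 µl of a 0.2 mM compound solution. Inhibition zones were read after 18 h at 37 °C. Growth of colonies inside the zone was flagged.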
# [2] = system: Escherichia coli; test: Antibacterial activity against wild type Escherichia coli DC0 by agar diffusion assay; type: functional; how it was run: as §1
# [3] = system: Escherichia coli; test: Antibacterial activity against TEM1 beta-lactamase Escherichia coli IV-3-2 by agar diffusion assay; type: functional; how it was run: as §1
# [4] = system: Enterobacter cloacae; test: Antibacterial activity against ampC beta-lactamase Enterobacter cloacae P99 by agar diffusion assay; type: functional
# [5] = system: Pseudomonas aeruginosa; test: Antibacterial activity against PSE1 beta-lactamase Pseudomonas aeruginosa IV-3-13 by agar diffusion assay; type: functional; how it was run: as §1
# [6] = system: Escherichia coli; test: Antibacterial activity against Escherichia coli X580 by agar diffusion assay; type: functional; how it was run: as §1
# [7] = system: Escherichia coli; test: Antibacterial activity against Escherichia coli ATCC 33475 by agar diffusion assay; type: functional; how it was run: as §1
# [8] = system: Salmonella enterica; test: Antibacterial activity against Salmonella enterica ATCC 13311 by agar diffusion assay; type: functional; how it was run: as §1
# [9] = system: Klebsiella pneumoniae; test: Antibacterial activity against Klebsiella pneumoniae ATCC 8308 by agar diffusion assay; type: functional; how it was run: as §1
# [10] = system: Candida albicans; test: Antifungal activity against Candida albicans BMSY 212 by agar diffusion assay; type: functional
# How it was run: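 Agar-well diffusion: Candida albicans at 10^6 CFU/ml was seeded in melted nutrient agar and poured into plates. Compound was loaded as 50 µl of a 0.2 mM solution into 9 mm holes. Plates were incubated at 30 °C and the inhibition zones recorded.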
# [11] = system: Staphylococcus aureus; test: Antibacterial activity against wild type Staphylococcus aureus SG 511 by agar diffusion assay; type: functional; how it was run: as §1
# [12] = system: Staphylococcus aureus; test: Antibacterial activity against MRSA Staphylococcus aureus 134/93 by agar diffusion assay; type: functional; how it was run: as §1
# [13] = system: Enterococcus faecalis; test: Antibacterial activity against VRE Enterococcus faecalis 1528 by agar diffusion assay; type: functional; how it was run: as §1
# [14] = system: Beta-lactamase (Bacillus cereus); test: Inhibition of Bacillus cereus penicillinase
Structure (SMILES),inhibition zone (IZ) [1] [mm],inhibition zone (IZ) [2] [mm],inhibition zone (IZ) [3] [mm],inhibition zone (IZ) [4] [mm],inhibition zone (IZ) [5] [mm],inhibition zone (IZ) [6] [mm],inhibition zone (IZ) [7] [mm],inhibition zone (IZ) [8] [mm],inhibition zone (IZ) [9] [mm],inhibition zone (IZ) [10] [mm],inhibition zone (IZ) [11] [mm],inhibition zone (IZ) [12] [mm],inhibition zone (IZ) [13] [mm],inhibition [14]
O=C(Cc1ccccc1)NCC(=O)N1O[C@H](C(=O)O)C[C@@H]1C(=O)O,0,0,0,0,0,26,0,0,0,0,0,0,0,
C[C@@H](NC(=O)Cc1ccccc1)C(=O)N1O[C@H](C(=O)O)C[C@@H]1C(=O)O,,,,,,25,0,0,0,,,,,
C[C@H](NC(=O)Cc1ccccc1)C(=O)N1O[C@H](C(=O)O)C[C@@H]1C(=O)O,,,,,,20,0,0,0,,,,,inactive
CO/N=C(\C(=O)N[C@@H]1C(=O)N2C(C(=O)O)=C(COC(C)=O)CS[C@H]12)c1csc(N)n1 [CEFOTAXIME],0,21,28,0,,,,,,,26,0,22,
O=C(O)c1cn(C2CC2)c2cc(N3CCNCC3)c(F)cc2c1=O [CIPROFLOXACIN],38,,27,,35,,,,,,29,0,24,
N[C@@H](C(=O)N[C@@H]1C(=O)N2C(C(=O)O)=C(Cl)CC[C@H]12)c1ccccc1 [LORACARBEF ANHYDROUS],0,24,23,0,0,,,,,,28,0,0,
CC1(C)S[C@@H]2[C@H](NC(=O)Cc3ccccc3)C(=O)N2[C@H]1C(=O)O [PENICILLIN G],,,,,,54,23,37,12,,,,,
